The values below come from ChEMBL document CHEMBL4152258, “Identification of chalcone-based antileishmanial agents targeting trypanothione reductase” (Eur J Med Chem, 2018).

Usually IC50 stands for the midpoint of a concentration-inhibition curve. A word on the CC50: it is the concentration that lowers cell viability or growth by half. As usually defined, the Ki is the equilibrium dissociation constant of an inhibitor or competing ligand from its target. Broadly, the Kd is the concentration at which binding is half-saturated.

Molecules are shown by their SMILES.

For one data set, the system named is Leishmania infantum. In words: Antileishmanial activity against promastigote stage of Leishmania infantum MHOM/TN/80/IPT1 assessed as parasite growth inhibition after 72 hrs by Alamar blue assay. The format is functional, organism-based. As to conditions: MHOM/TN/80/IPT1, 72 h. The method in brief:
(§1)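 Late log/stationary promastigotes were seeded at 10^6/mL in HOMEM with 20% FBS and exposed to compounds at 40–1.6 µM for 72 h at 26 °C, from 8 mM DMSO stocks. AlamarBlue was then added for 24 h at 26 °C, and absorbance was read at 550 and 630 nm. Runs were in duplicate. IC50/72h is the mean of two independent determinations.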
Background: The colour change of resazurin is a common sign of viable cells or microbes.

Data set [1] can be described thus: Safety index, ratio of test compound CC50 to amphotericin B CC50 for African green monkey Vero cells. To be noted: chlorocebus sabaeus. The format is ADME, cell-based.
Data set [2] concerns Leishmania donovani. In words: Antileishmanial activity against promastigote stage of Leishmania donovani MHOM/NP/02/BPK282/0c14 assessed as parasite growth inhibition after 72 hrs by Alamar blue assay. The format is functional, organism-based. As to conditions: MHOM/NP/02/BPK282/0c14, 72 h. Summed up: as §1
The nature of data set [3]: Ratio of IC50 for promastigote stage of Leishmania donovani MHOM/NP/02/BPK282/0c14 to Ki for Leishmania spp. trypanothione reductase.
The next data set has as its system Leishmania major. In words: Antileishmanial activity against promastigote stage of Leishmania major MHOM/SU/73/5-ASKH assessed as parasite growth inhibition after 72 hrs by Alamar blue assay. The format is functional, organism-based. The method in brief:
as §1

Data set [4] is described as follows: Ratio of IC50 for amastigote stage of Leishmania donovani MHOM/NP/02/BPK282/0c14 to Ki for Leishmania spp. trypanothione reductase.
A short description of data set [5]: Cytotoxicity against African green monkey Vero cells after 72 hrs by Alamar blue assay. As to conditions: chlorocebus sabaeus. Type of data set: cell-based. The method in brief:
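Vero cells were seeded at 10^5/mL in MEM with 10% FBS and exposed to compounds up to 600 µM for 72 h at 37 °C, 5% CO2. AlamarBlue was added for 24 h at 37 °C, with absorbance read at 550 and 630 nm. Duplicates. CC50/72h determined.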

Data set [6] is described as follows: Safety index, ratio of test compound CC50 to amphotericin B CC50 for human THP1 cells. As to conditions: THP-1 cells. The format is ADME, cell-based.
The nature of data set [7]: Competitive inhibition of Leishmania spp. trypanothione reductase in presence of 75 to 400 uM TS2 by Dixon plot analysis. More on the design: species or system Leishmania sp. The method in brief: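 Recombinant L. infantum TR at 40 nM was equilibrated for 2 min at 25 °C with TS2 (75–400 µM) and inhibitor (30 nM–1 µM). The reaction was started with 40 µM NADPH, and NADPH oxidation was followed as A340 decrease (ε 6,222 M−1 cm−1). A Dixon plot was built by linear regression of reciprocal fitted rates against inhibitor concentration.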

Another data set deals with Leishmania sp. In words: Potency index, ratio of Sb3+ Ki to test compound Ki for Leishmania spp. trypanothione reductase.
For data set [8], the system named is Leishmania donovani. In words: Antileishmanial activity against amastigote stage of Leishmania donovani MHOM/NP/02/BPK282/0c14 infected in human THP1 cells assessed as parasite growth inhibition after 72 hrs by Giemsa staining-based assay. The format is functional, organism-based. As to conditions: MHOM/NP/02/BPK282/0c14, THP-1, 72 h. Summed up:
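THP-1 cells at 10^5 cells/mL differentiated with 0.1 µM PMA for 48 h at 37 °C, 5% CO2, then infected with stationary-phase promastigotes. After 24 h, compounds were added at 40–1.5 µM for 72 h. Wells were Giemsa-stained, and the infectivity index (% infected macrophages × mean amastigotes per macrophage) was counted on ≥100 cells in duplicate cultures. IC50/72h determined.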

Data set [9] can be described thus: Binding affinity to Leishmania spp. trypanothione reductase by surface plasmon resonance analysis. Set-up: species or system Leishmania sp. The method in brief: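 Recombinant L. infantum TR was amine-coupled to ~2000 RU on a carboxyl sensor chip. Analytes in HBS pH 7.4 + 1% DMSO were given as FastStep serial doubling injections from 1.56 to 100 µM, followed by dissociation after 100 s. A protein-free surface served as control. Sensorgrams are averages of three experiments. KD came from Scatchard plots and a global 1:1 binding fit.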
(Surface plasmon resonance follows binding to a sensor surface in real time, without labels.)

A short description of data set [10]: Selectivity index, ratio of CC50 for African green monkey Vero cells to IC50 for Leishmania donovani MHOM/NP/02/BPK282/0c14. The format is toxicity. As to conditions: read-out: Ratio CC50/IC50. The method in brief: (§2)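 Selectivity index calculated as CC50/72h in Vero (16) or THP-1 (17) cells divided by IC50/72h against L. donovani promastigotes.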
Data set [11] in a line: Selectivity index, ratio of CC50 for human THP1 cells to IC50 for Leishmania donovani MHOM/NP/02/BPK282/0c14. The format is toxicity. To be noted: THP-1 cells, read-out: Ratio CC50/IC50. Summed up:
as §2

A further data set relates to Leishmania tropica. In words: Antileishmanial activity against promastigote stage of Leishmania tropica MHOM/SU/74/K27 assessed as parasite growth inhibition after 72 hrs by Alamar blue assay. Type of data set: functional, organism-based. To be noted: MHOM/SU/74/K27, 72 h. Summed up:
as §1

The nature of data set [12]: Cytotoxicity against human THP1 cells after 72 hrs by Alamar blue assay. Type of data set: cell-based. To be noted: THP-1 cells. The method in brief:
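THP-1 cells were seeded at 10^5 cells/mL in RPMI-1640 with 10% FBS and adhered with 0.1 µM PMA, then exposed to compounds for 72 h at 37 °C, 5% CO2. AlamarBlue was added for 24 h at 37 °C, with absorbance read at 550 and 630 nm. Duplicates. CC50/72h determined.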

Consider `COc1cc(OCC=C(C)C)ccc1C(=O)/C=C/c1ccc([N+](=O)[O-])cc1`, for which the 50% inhibitory concentration (IC50) in the data set on Leishmania infantum turned out to be 1.6 µM; in the data set on Leishmania donovani [2], 3 µM; in the data set with Leishmania major it was 3.3 µM; with Leishmania donovani [8] it was 14 µM; in the data set with Leishmania tropica, 5.2 µM. The selectivity ratio in data set [1] was 3; in [6], 3; in data set [10], 200; in data set [11] it was 200. Moreover, the Ratio turned out to be 6 in data set [3] and 30 in [4]. Moreover, the CC50 at 72 h in data set [5] and in data set [12] was 600 µM in each case. Also, the inhibition constant Ki in [7] was determined as 0.45 µM. Besides, in the data set on Leishmania sp., the Ratio Ki turned out to be 3. The same compound showed a Kd in [9] of 0.6 µM.
